Reference: ChEMBL document CHEMBL1142706, “Synthesis and evaluation of (pyridylmethylene)tetrahydronaphthalenes/-indanes and structurally modified derivatives: potent and selective inhibitors of aldosterone synthase” (J Med Chem, 2005)

How the values were obtained:
[1] = molecular target: T1, Cytochrome P450 11B2, mitochondrial (Homo sapiens, UniProt P19099); experiment: In vitro inhibitory concentration against human CYP11B2 expressed in V79MZh hamster fibroblasts incubated with 100 nM of substrate deoxy-corticosterone in presence of the compound
T1 sequence (P19099 whole entry): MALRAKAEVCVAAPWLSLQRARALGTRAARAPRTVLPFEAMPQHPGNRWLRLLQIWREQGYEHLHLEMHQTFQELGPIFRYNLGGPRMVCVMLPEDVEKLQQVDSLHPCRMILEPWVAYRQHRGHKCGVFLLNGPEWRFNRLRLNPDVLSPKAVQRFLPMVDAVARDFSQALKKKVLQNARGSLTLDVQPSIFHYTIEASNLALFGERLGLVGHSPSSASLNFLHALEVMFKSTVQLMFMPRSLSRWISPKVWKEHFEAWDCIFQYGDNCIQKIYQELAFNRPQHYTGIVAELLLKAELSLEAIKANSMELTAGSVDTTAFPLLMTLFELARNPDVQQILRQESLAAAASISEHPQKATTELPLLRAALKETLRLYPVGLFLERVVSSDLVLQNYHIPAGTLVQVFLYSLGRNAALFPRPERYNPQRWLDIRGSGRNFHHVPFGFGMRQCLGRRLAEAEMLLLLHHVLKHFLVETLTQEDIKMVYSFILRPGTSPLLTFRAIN
Method in brief: (§1)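 Intact V79 MZh hamster fibroblasts expressing human CYP11B1 or CYP11B2, incubated with [4-14C]-11-deoxycorticosterone (100 nM) and inhibitor at no fewer than three concentrations to give IC50. Stopped with ethyl acetate, shaken, centrifuged (10 000g, 2 min); steroids in organic phase analysed by HPTLC/phosphoimager. Mean of four determinations, standard deviation less than 5%.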

[2] = molecular target: T2, CYP11B1 (Homo sapiens, UniProt P15538); experiment: (§2) In vitro inhibitory concentration against human CYP11B1 expressed in V79 MZh hamster fibroblasts incubated with 100 nM of substrate deoxy-corticosterone in presence of the compound; conditions: human, V79 MZh hamster fibroblasts expressing human CYP11B1, probe deoxy-corticosterone
T2 sequence (P15538 whole entry): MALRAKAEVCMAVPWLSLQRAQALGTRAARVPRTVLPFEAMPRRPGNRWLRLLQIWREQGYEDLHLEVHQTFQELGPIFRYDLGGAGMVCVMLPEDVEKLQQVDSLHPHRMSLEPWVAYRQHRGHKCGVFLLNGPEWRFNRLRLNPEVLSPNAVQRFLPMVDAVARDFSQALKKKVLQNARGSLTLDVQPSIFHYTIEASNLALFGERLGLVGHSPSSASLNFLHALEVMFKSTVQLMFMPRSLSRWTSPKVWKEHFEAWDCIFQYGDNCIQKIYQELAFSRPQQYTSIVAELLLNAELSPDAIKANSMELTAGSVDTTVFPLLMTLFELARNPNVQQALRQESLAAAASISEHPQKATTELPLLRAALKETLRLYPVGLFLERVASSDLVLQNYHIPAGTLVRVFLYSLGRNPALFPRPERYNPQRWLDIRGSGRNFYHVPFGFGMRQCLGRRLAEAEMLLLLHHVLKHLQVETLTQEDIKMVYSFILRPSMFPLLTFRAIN

[3] = species: Homo sapiens; experiment: In vitro IC50 ratio against human CYP11B1 to that of human CYP11B2
Method in brief: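 IC50 ratio from V79 MZh hamster fibroblasts expressing human CYP11B1 or CYP11B2, each incubated with [4-14C]-11-deoxycorticosterone (100 nM) and inhibitor at no fewer than three concentrations; steroids extracted into ethyl acetate and quantified by HPTLC with phosphoimaging.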

[4] = molecular target: T3, Cytochrome P450 11B1, mitochondrial (Homo sapiens, UniProt P15538); experiment: as §2
T3 sequence (P15538 whole entry): T2 sequence (P15538 whole entry)

[5] = molecular target: T4, Aromatase (Homo sapiens, UniProt P11511); experiment: In vitro inhibitory concentration against human placental CYP19 incubated with 500 nM of substrate androstenedione in presence of the compound
T4 sequence (P11511 whole entry): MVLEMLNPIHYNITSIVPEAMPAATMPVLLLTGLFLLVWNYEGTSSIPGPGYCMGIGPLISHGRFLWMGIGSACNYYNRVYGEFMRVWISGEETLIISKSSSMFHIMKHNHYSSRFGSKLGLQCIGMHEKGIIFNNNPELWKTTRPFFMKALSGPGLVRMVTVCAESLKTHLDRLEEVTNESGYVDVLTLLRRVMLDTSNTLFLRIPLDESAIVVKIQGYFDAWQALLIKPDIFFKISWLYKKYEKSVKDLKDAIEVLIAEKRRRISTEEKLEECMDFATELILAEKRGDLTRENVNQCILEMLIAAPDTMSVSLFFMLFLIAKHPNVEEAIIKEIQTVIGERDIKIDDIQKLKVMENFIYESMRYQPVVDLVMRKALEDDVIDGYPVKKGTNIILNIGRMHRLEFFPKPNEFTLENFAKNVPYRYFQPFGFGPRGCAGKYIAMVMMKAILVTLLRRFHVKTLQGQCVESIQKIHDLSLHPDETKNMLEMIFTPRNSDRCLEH

[6] = molecular target: T1, Cytochrome P450 11B2, mitochondrial; experiment: In vitro inhibition of human CYP11B2 expressed in Schizosaccharomyces pombe incubated with 100 nM of substrate deoxy-corticosterone in presence of 500 nM of compound
[7] = molecular target: T1, Cytochrome P450 11B2, mitochondrial; experiment: In vitro inhibitory concentration against human CYP11B2 expressed in V79 MZh hamster fibroblasts incubated with 100 nM of substrate deoxy-corticosterone in presence of the compound; method in brief: as §1
[8] = molecular target: T5, CYP17 (Homo sapiens, UniProt P05093); experiment: In vitro inhibition of human CYP17 expressed in Escherichia coli incubated with 2.5 uM of substrate progesterone in presence of 2.5 uM of compound; conditions: probe progesterone
T5 sequence (P05093 whole entry): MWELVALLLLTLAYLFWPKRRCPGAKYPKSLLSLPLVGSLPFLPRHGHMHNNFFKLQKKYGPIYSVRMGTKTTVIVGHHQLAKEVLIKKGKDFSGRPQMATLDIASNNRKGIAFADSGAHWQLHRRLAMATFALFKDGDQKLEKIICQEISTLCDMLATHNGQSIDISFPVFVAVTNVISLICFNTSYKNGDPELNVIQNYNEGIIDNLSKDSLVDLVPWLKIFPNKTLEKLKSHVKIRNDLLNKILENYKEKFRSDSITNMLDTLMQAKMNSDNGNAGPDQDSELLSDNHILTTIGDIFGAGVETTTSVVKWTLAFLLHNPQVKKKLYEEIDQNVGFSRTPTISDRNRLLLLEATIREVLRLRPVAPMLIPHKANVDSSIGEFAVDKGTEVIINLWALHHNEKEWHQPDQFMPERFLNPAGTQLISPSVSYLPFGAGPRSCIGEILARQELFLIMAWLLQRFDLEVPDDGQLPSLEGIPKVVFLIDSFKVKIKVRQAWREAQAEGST

[9] = system: CYP11B2 (Homo sapiens); experiment: In vitro inhibitory concentration against human CYP11B2 expressed in V79 MZh hamster fibroblasts incubated with 100 nM of substrate deoxy-corticosterone in presence of the compound; conditions: V79 MZh hamster fibroblasts expressing human CYP11B2, probe deoxy-corticosterone

IC50 [1]	IC50 [2]	Selectivity ratio [3]	IC50 [5]	inhibition at 0.5 µM [6]	IC50 [7]	inhibition at 2.5 µM [8]	IC50 [9]	Compound	IC50 [4]
57 nM	58 nM	19.5	–	–	–	–	–	Fc1ccc2c(c1)CC/C2=C\c1cccc2cnccc12	–
27 nM	3180 nM	118	–	–	–	–	–	Fc1ccc2c(c1)CC/C2=C\c1cncnc1	–
–	–	1.7	–	67%	–	–	–	C/C(=C1/CCc2cc(F)ccc21)c1cccnc1	96 nM
–	–	–	2800 nM	15%	41 nM	–	–	CC1C/C(=C/c2cccnc2)c2ccccc21 (configuration not stated)	–
–	–	80.7	–	–	11 nM	14%	–	C(=C1/CCc2ccccc21)/c1cccnc1	–
15 nM	–	2	650 nM	54%	–	–	–	C(=C1/CCCc2ccccc21)/c1ccncc1	143 nM
65 nM	–	14.4	–	–	–	–	26 nM	Fc1ccc2c(c1)CC/C2=C/c1cccc2cnccc12	–
92 nM	–	0.9	3550 nM	83%	–	33%	–	C(=C1\CCc2ccccc21)/c1cccnc1	87 nM
18 nM	–	1.4	–	–	–	–	–	C(=C1\CCc2ccccc21)/c1ccncc1	931 nM

Compound	IC50 [1]	IC50 [2]	Selectivity ratio [3]	IC50 [5]	inhibition at 0.5 µM [6]	IC50 [7]	inhibition at 2.5 µM [8]	IC50 [9]	IC50 [4]
Brc1ccc2c(c1)CC/C2=C\c1ccncc1	24 nM	–	0.4	> 36000 nM	–	–	–	–	2640 nM
Brc1ccc2c(c1)CC/C2=C/c1ccncc1	56 nM	–	1.8	3400 nM	40%	–	–	–	484 nM
Fc1ccc2c(c1)CC/C2=C\c1ccncc1	15 nM	–	0.3	–	–	–	–	–	1100 nM
Fc1ccc2c(c1)CC/C2=C/c1ccncc1	29 nM	–	7.6	–	–	–	–	–	34 nM
